High-throughput results from PubChem BioAssay.
Kir21 block – blocks the mouse Kir2.1 inward-rectifier potassium channel | 0.85% of 310,000 active | B-score at 10 µM | HEK293-Kir2.1, FluxOR thallium flux fluorescence; active compounds read low;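 active means fluorescence ratio B-score at or below minus 3 SD of library scores, with starting-brightness B-score within 2 SD, cut at about -4.2 in these data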;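 further: channel flux triggered by added potassium and thallium sulfate stimulus; B-score of peak minus minimum fluorescence over baseline after thallium stimulus; more negative B-score means stronger Kir2.1 block with less thallium influx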
KCNQ1 act – human KCNQ1 channel potentiation or activation | B-score at 10 µM | CHO-K1 KCNQ1, thallium flux FluxOR fluorescence; active compounds read high | P51787 | AID 2648 | 0.35% of 310,000 active;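 active means fluorescence ratio B-score, a plate-corrected score, at least three library SD, with initial intensity B-score within 5 SD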
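Assay system: CHO-K1 cells stably expressing KCNQ1; Medium: assay buffer with matched DMSO; Also added: K+/Tl+ depolarizing stimulus; Dosing: single dose; Timing: dye 90 min, compound 20 min, room temperature; Measured by: kinetic FluxOR thallium fluorescence, 10-s 1-Hz baseline, 110-s post-stimulus read; Read-out: peak-minus-minimum fluorescence over initial fluorescence, negative-control normalized, B-scored.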
hERG protect – compounds protecting human hERG from proarrhythmic drug block; 0.51% of 310,000 active; CHO-hERG, FluxOR thallium flux, dofetilide IC70 present; Q12809; activation (rescue from dofetilide block), less the hit threshold, % at 10 µM; AID 1511;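 active means activation above the mean of controls blocked by dofetilide plus 5 SD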;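 further: thallium influx through hERG after potassium depolarization seen as dye fluorescence rise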
KCNK3 block – human KCNK3 channel inhibition, primary screen; O14649; CHO-KCNK3 thallium flux, FluxOR fluorescence; active compounds read low; B-score at 10 µM; 0.84% of 340,000 active; AID 602410;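 active means B-score under library mean minus 4 SD, starting fluorescence ratio at most library mean plus 5 SD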;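 further: more negative B-score means stronger inhibition of thallium flux through KCNK3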
Target sequence (O14649 whole entry, looked up): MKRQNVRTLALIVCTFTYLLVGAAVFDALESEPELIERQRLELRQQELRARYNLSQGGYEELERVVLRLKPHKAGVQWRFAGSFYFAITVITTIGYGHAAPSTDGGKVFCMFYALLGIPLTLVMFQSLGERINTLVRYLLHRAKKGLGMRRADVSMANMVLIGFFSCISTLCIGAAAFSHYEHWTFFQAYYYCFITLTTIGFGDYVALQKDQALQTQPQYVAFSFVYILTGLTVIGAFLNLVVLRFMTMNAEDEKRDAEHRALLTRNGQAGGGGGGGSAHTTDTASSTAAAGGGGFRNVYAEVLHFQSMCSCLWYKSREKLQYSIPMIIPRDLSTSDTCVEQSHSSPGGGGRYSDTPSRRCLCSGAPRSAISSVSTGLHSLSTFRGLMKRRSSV
KCNK9 inh – inhibitors of human KCNK9 two-pore domain potassium channel; HEK293 KCNK9, FluxOR thallium flux fluorescence; active compounds read low; B-score at 10 µM; 1.2% of 310,000 active; AID 488922;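 active means ratio B-score over 3 SD below the library mean, with starting fluorescence within 5 SD of its mean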;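 further: negative B-score means less thallium flux so channel inhibition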
KCNQ1 inh – inhibitors of human KCNQ1 potassium channel; B-score at 10 µM; P51787; 1.3% of 310,000 active; CHO-K1 KCNQ1, FluxOR thallium flux fluorescence; active compounds read high; AID 2642;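 active means compounds whose thallium flux B-score, printed positive for inhibition, exceeds three library SD while starting fluorescence stays within three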;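 further: channel opened by potassium depolarization with thallium stimulus after 20 min compound exposure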
Starred values were filed as active, the others as inactive; i = inactive; nt = not tested or not shown. Hits are enriched below; roughly 3.7% of the tested compounds scored in any of these assays.

SMILES	Kir21 block	KCNQ1 act	hERG protect	KCNK3 block	KCNK9 inh	KCNQ1 inh
Clc1ccc(C(c2ccccc2Cl)C(Cl)Cl)cc1 (stereo unspecified)	nt	nt	nt	-8.9*	nt	nt
Fc1ccccc1C1CC(c2ccco2)=Nc2ccccc2S1 (stereo unspecified)	-0.49	i	-12	i	-6.9*	i
CC1Cc2ccccc2N1C(=O)CN(C)CC(=O)Nc1cccc(F)c1 (stereo unspecified)	nt	nt	nt	i	nt	nt
NNC(=O)C(=O)/C=C1\NC2(CCCC2)Cc2ccccc21	-0.25	i	-8	i	i	i
O=C(c1ccccc1NS(=O)(=O)c1ccc([N+](=O)[O-])cc1[N+](=O)[O-])N1O[C@@H]2C=C[C@H]1C2	nt	nt	nt	i	nt	nt
CC(C)c1ccc(/C=N/n2c(COc3ccccc3)n[nH]c2=S)cc1	1.2	16*	-2	i	i	i
COC(=O)C1CCN(S(=O)(=O)c2ccc(Br)s2)CC1	nt	nt	nt	i	nt	nt
CCOc1ccc(N2C(=O)CC(Sc3nc4ccc(OCC)cc4s3)C2=O)cc1 (stereo unspecified)	-0.47	i	-9	i	i	i
CCOc1ccccc1N1CC(C(=O)N2CCOCC2)CC1=O (stereo unspecified)	-0.56	i	-12	i	i	i
CC12CCC(O)CC1=CCC1C2CCC2(C)C(c3ccn[nH]3)CCC12 (stereo unspecified)	nt	nt	nt	i	nt	nt
CCn1c(=O)c(CCC(=O)NCCN2CCOCC2)c(C)c2c(C)nn(-c3ccccc3)c21	-1.6	i	-10	i	i	i
O=C(Nc1nnc(-c2ccc3c(c2)CCCC3)o1)c1ccccc1Cl	0.37	12*	-3	i	i	i
O=C(Nc1nc2ccc(SC(F)F)cc2s1)c1ccc(NS(=O)(=O)c2ccc(F)c(F)c2)cc1	3.9	i	-4	i	-6.8*	i
CC(C)CCNC(=O)C1CCCCN1S(=O)(=O)c1ccc(F)cc1 (stereo unspecified)	-0.06	i	5.0*	i	i	i
C=CCn1c(SCC(=O)c2ccc(OC)cc2)nnc1-c1ccc2c(c1)OCO2	-2.4	i	-12	i	i	i
CC(OC(=O)/C(C#N)=C/c1ccc(N(C)C)cc1)C(=O)NCc1ccco1 (stereo unspecified)	0	i	-11	i	i	7*
Cc1sc2ncnc(NC3CCN(Cc4ccccc4)CC3)c2c1C	-5.5*	i	-28	i	i	i
CCCCCC1C(C(=O)OCC)C(=O)NC1(C(=O)OCC)C(=O)OCC (stereo unspecified)	nt	nt	nt	i	nt	nt
COc1ccc2nc(N3C(=O)/C(=C/c4ccccc4)NC3=S)sc2c1	0.8	62*	63*	i	i	i
COc1ccc(-c2cc(C(=O)N3CCN(c4ncccn4)CC3)c3ccccc3n2)cc1OC	nt	nt	nt	i	nt	nt
Cc1onc(-c2c(Cl)cccc2Cl)c1C(=O)ONC(=O)c1ccccc1	-5.2*	i	-8	i	i	i
N#CC1(Cc2ccccc2Cl)c2ccccc2C=CN1C(=O)c1ccccc1 (stereo unspecified)	0.29	i	-12	i	i	8*
O=C(Nc1cccc(C(F)(F)F)c1)C12CC3CC(CC(C3)C1)C2	0.28	i	5.0*	i	i	i
Cc1ccc(-c2nn(-c3cc(N4CCNCC4)ccc3[N+](=O)[O-])c(=O)c3ccccc23)cc1	-4.2*	i	-18	i	i	i
CN(CC(=O)NCc1cccs1)CC(=O)Nc1ccc(F)c(F)c1F	1.2	i	-11	i	i	i
SMILES	Kir21 block	KCNQ1 act	hERG protect	KCNK3 block	KCNK9 inh	KCNQ1 inh
Cc1cccc(NC(=S)c2nc3ccccc3s2)c1	-2	10*	43*	i	i	i
C/C(=N\NC(=O)c1cc2ccccc2cc1O)c1ccccn1	0.07	7*	-2	i	i	i
COc1cccc(CSc2nnc(C(F)(F)F)n2Cc2ccc(F)cc2)c1	-4	i	-10	i	i	i
CC(=O)c1ccc(NC(=S)Nc2cccc3ccccc23)cc1	0.4	i	-5	i	i	i
COc1ccc(CCn2c(S)nc3ccccc3c2=O)cc1	0.06	8*	4	i	i	i
C/C(=N/NC(=O)C1CCCN1C(=O)c1ccc([N+](=O)[O-])cc1)c1ccc(Br)cc1 (stereo unspecified)	-1.6	i	-7	i	i	i
N#CCCN(C(=O)COC(=O)Cc1c[nH]c2ccccc12)c1ccccc1	-0.21	i	-21	i	i	i
CN(CC(=O)Nc1ccccc1Cl)C(=O)CN1C(=O)NC(c2ccccc2)(c2ccccc2)C1=O	nt	nt	nt	i	nt	nt
O=C(NC(=S)Nc1ccc(C(F)(F)F)cc1)c1csnn1	0.2	141*	56*	i	i	i
CCOc1ccc2nc(/N=C/c3c(C)[nH]n(-c4ccccc4)c3=O)sc2c1	-0.04	55*	58*	i	i	i
N#C/C(=N\Nc1ccccc1F)c1nc(-c2ccccc2)cs1	-0.02	i	18*	i	i	i
Cc1c(O)ccc(/C(Cc2ccc3ccccc3n2)=N\N)c1O	0.36	i	-8	i	-7.9*	i
O=[N+]([O-])c1cccc(N(CC2CO2)S(=O)(=O)c2ccccc2)c1 (stereo unspecified)	-4.7*	i	-3	i	i	i
NS(=O)(=O)c1ccc(CCNC(=O)CCCCCn2c(=S)[nH]c3ccc(Br)cc3c2=O)cc1	0.09	i	-30	i	i	i
COc1cc(CO)ccc1OCc1nnnn1-c1ccc(C)cc1	0.34	i	-2	i	i	i
CC(=O)Nn1cnc2c(c1=O)C1(CCCC1)Cc1ccccc1-2	nt	nt	nt	i	nt	nt
Cc1ccc(S(=O)(=O)N2CCN(C(=O)COC(=O)CNC(=O)c3ccc(Cl)cc3Cl)CC2)c(C)c1	nt	nt	nt	i	nt	nt
C(=C\c1ccccc1)/CN1CCN(Cc2ccc3c(c2)OCO3)CC1	-0.62	i	-4	i	i	i
CC(=O)c1ccc(S(=O)(=O)N2CCN(C(=O)c3ccc(-n4nc(C)c(Cl)c4C)cc3)CC2)cc1	nt	nt	nt	i	nt	nt
Cc1cccn2c(=O)c(C=O)c(NCc3ccccc3)nc12	-0.78	i	-4	i	i	i
Cn1c(=O)c2c(ncn2CC(=O)OCc2ccccc2)n(C)c1=O	2.8	i	5.3*	i	i	i
OC(CNCCc1ccc(C(F)(F)F)cc1)COc1ccc2ccccc2c1 (stereo unspecified)	-0.14	i	-24	i	i	i
CCN(CC)CC#CCOC(c1ccccc1)c1ccccc1	-3	i	-22	i	i	i
O=C(COc1cc(F)ccc1[N+](=O)[O-])Nc1cc(S(=O)(=O)N2CCCC2)ccc1Cl	nt	nt	nt	i	nt	nt
CS(=O)(=O)N(CC(=O)N1CCCC1)c1cc(C(F)(F)F)ccc1Cl	0.42	i	-20	i	i	i
CCC(NC(=S)NCc1ccc(F)cc1)c1ccccc1 (stereo unspecified)	-7.4*	i	-13	i	i	i
CCC(=O)OCCNc1cc(Sc2nccn2C)c2nonc2c1[N+](=O)[O-]	-2	i	-38	i	i	7*
Cc1ccc(/C=N/N(Cc2ccccc2)c2ccccc2)o1	-0.48	i	-7	i	-6.8*	i
CCOC(=O)C1=C(C)NC(C)=C(C(=O)OCC)C1c1ccccc1/C=C/C(=O)OC(C)(C)C	0.27	i	-10	nt	i	8*
